Results pooled from the literature.
Compare with care: the assays were run in different laboratories.
Target: Mitogen-activated protein kinase 15 (MAPK15, Homo sapiens, UniProt Q8TD08)
Residues used in one study (Q8TD08 1-544): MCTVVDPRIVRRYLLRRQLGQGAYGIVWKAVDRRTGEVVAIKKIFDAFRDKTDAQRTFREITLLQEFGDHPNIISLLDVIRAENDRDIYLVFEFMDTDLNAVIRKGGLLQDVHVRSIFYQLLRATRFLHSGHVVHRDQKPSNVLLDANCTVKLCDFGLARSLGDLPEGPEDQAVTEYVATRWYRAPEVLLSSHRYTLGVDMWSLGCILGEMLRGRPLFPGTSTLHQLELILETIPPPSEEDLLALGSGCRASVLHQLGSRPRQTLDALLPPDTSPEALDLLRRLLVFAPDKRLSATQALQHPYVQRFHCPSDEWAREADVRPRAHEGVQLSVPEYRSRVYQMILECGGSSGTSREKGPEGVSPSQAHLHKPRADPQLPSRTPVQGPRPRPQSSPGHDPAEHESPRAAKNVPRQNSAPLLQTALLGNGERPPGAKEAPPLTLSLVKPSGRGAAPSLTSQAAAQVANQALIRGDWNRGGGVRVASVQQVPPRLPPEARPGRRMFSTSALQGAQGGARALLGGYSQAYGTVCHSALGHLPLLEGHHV

| SMILES | assay | conditions | remaining binding [%] |
| --- | --- | --- | --- |
| CO[C@@H](C)c1c(Nc2ccc([C@H](N(C)C(=O)C3CCS(=O)(=O)CC3)C(F)(F)F)cc2)cnc2cc(Cl)nn12 | cell-free assay, competition with immobilised ligand | 1 µM | 87 |
| O=C(NCC1CCOCC1)c1n[nH]cc1NC(=O)c1c(F)cccc1F | binding, competition with immobilised ligand | 1 µM | 79 |
| O=C(c1ccc(Nc2ncc(Cl)c(-c3ccc(Cl)s3)n2)cc1)N1CCC(N2CCCC2)CC1 | binding, competition with immobilised ligand | 1 µM | 3.8 |
| O=C(O)c1cc(-c2ccc(C3CCNCC3)cc2)c2ccc(-c3ccc(C(F)(F)F)cc3)cc2c1 | cell-free assay, competition with immobilised ligand | 1 µM | 100 |
| O=C(c1ccc(Nc2nccc(-c3cc4ccccc4s3)n2)cc1)N1CCC(N2CCCC2)CC1 | binding, competition with immobilised ligand | 1 µM | 49 |
| COc1ccnn2ncc(-c3ccnc(N(C)C)n3)c12 | binding | 1 µM | 91 |
| C=CC(=O)N1CCC(C(=O)NCC(=O)N2CCN(c3nc(-c4cnc(N)nc4C(F)F)nc(N4CCOCC4)n3)CC2)CC1 | binding, competition with immobilised ligand | 1 µM | 97 |
| F[C@@H]1CCN(c2nccc(-c3cnn4ncccc34)n2)C1 | binding | 1 µM | 66 |
| CCS(=O)(=O)c1cc2cc(C[C@](O)(CC(C)(C)c3ccc(F)cc3C(N)=O)C(F)(F)F)[nH]c2cn1 | cell-free assay, competition with immobilised ligand | 1 µM | 100 |
| O=C(NCCCN1CCOCC1)c1ccc(Nc2nccc(-c3cc4ccccc4s3)n2)cc1 | binding, competition with immobilised ligand | 1 µM | 10 |
| O=S(=O)(NC1CCC(c2cc(F)ccc2F)(S(=O)(=O)c2ccc(Cl)cc2)CC1)C(F)(F)F (stereo not shown) | cell-free assay, competition with immobilised ligand | 1 µM | 94 |
| N[C@H]1CCN(c2nccc(-c3cnn4ncccc34)n2)C1 | binding | 1 µM | 93 |
| CSc1cccnc1N1CCN(Cc2nc3ccccc3[nH]2)CC1 | cell-free assay, competition with immobilised ligand | 1 µM | 82 |
| C[C@@H]1CCN(c2nccc(-c3cnn4ncccc34)n2)C1 | binding | 1 µM | 49 |
| CS(=O)(=O)N1CCCC(NC(=O)[C@H](CCC2CCCCC2)NC(=O)c2ccc(CNC(=O)c3cnc4ccccn34)cc2)C1 (stereo partly shown) | cell-free assay, competition with immobilised ligand | 0.1 µM | 100 |
| COc1cnc(Nc2cccc(S(N)(=O)=O)c2)nc1N1CCN(c2ccccc2)C(=O)C1 | binding, competition with immobilised ligand | 1 µM | 100 |
| c1cnn2ncc(-c3ccnc(N4CCC45COC5)n3)c2c1 | binding | 1 µM | 71 |
| CNC(=O)[C@@H]1CC[C@@H](n2c(-c3ccc4cnccc4c3)nc3ccc(C(=O)NCc4cccc(C(N)=O)c4)cc32)C1 | binding, competition with immobilised ligand | 1 µM | 95 |
| CN(C)c1nccc(-c2cnn3ncccc23)n1 | binding | 1 µM | 51 |
| C[C@H](c1ccc(F)cc1)N(Cc1cccc(C(=O)O)c1)C(=O)c1cnc2ccccc2c1 | cell-free assay, competition with immobilised ligand | 1 µM | 93 |
| CC1CCCN1c1nccc(-c2cnn3ncccc23)n1 (stereo not shown) | binding | 1 µM | 100 |
| CCN1CCN(Cc2ccc(C(=O)Nc3ccc(C)c(Oc4ccc5c(c4)CC(=O)N5)c3)cc2C(F)(F)F)CC1 | binding, competition with immobilised ligand | 1 µM | 100 |
